# Test results as given in ChEMBL document CHEMBL1131183, “New 1alpha,25-dihydroxy-19-norvitamin D3 compounds of high biological activity: synthesis and biological evaluation of 2-hydroxymethyl, 2-methyl, and 2-methylene analogues” (1998).
# Where “and” joins values, the source holds several entries; their conditions need not be identical. Equal values may be shown once.
# Assays:
# HL-60 = experiment: Induced differentiation of human promyelocyte HL-60 cells into monocytes; format: functional; conditions: read-out: ED50 (the source's name)
# Rattus norvegicus [1] = organism: Rattus norvegicus; experiment: Support of intestinal calcium transport measured in vitamin D-deficient rats on a low-calcium diet(130); format: functional
# Method in brief: (§1)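 Vitamin D-deficient weanling male rats, 0.47% Ca diet 1 week then 0.02% Ca diet 3 weeks, given 130 or 260 pmol ip daily for 7 days in 0.1 mL propylene glycol/ethanol 95:5; vehicle controls. Killed 24 h after last dose; everted sac of proximal 10 cm intestine, Ca by atomic absorption, expressed as serosal/mucosal ratio. ≥6 rats/group, mean ± SEM, t-test.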
# Rattus norvegicus [2] = organism: Rattus norvegicus; experiment: Support of intestinal calcium transport measured in vitamin D-deficient rats on a low-calcium diet(260); format: functional; method in brief: as §1
# Rattus norvegicus [3] = organism: Rattus norvegicus; experiment: Bone calcium mobilization measured in vitamin D-deficient rats on a low-calcium diet(130); format: functional, organism-based
# Method in brief: (§2)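 Weanling male rats kept on 0.47% Ca diet 1 week, then 0.02% Ca diet 3 weeks; dosed ip daily for 7 days (130 or 260 pmol) in 0.1 mL propylene glycol/ethanol 95:5 during last week; vehicle controls. Serum Ca measured 24 h after last dose by atomic absorption with 0.1% LaCl3; rise in serum Ca taken as bone mobilization. ≥6 rats/group, mean ± SEM, Student's t-test.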
# Rattus norvegicus [4] = organism: Rattus norvegicus; experiment: Bone calcium mobilization measured in vitamin D-deficient rats on a low-calcium diet(260); format: functional, organism-based; method in brief: as §2
# [5] = target: T1, Vitamin D3 receptor (Sus scrofa) (UniProt A3RGC1)
# T1 sequence (whole entry): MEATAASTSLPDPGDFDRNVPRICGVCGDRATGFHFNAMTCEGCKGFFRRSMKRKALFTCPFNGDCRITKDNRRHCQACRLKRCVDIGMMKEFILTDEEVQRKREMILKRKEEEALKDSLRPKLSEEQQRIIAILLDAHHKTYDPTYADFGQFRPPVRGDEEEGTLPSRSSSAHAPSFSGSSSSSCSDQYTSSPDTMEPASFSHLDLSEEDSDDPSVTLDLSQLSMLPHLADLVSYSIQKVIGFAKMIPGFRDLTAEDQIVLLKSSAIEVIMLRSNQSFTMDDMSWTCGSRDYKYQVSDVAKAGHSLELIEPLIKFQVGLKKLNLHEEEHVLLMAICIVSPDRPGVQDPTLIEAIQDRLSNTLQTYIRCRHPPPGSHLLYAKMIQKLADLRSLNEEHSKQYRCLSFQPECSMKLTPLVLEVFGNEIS
# [6] = target: T1, Vitamin D3 receptor (Sus scrofa); experiment: Inhibition of 1-alpha,25-(OH)2D3 binding to porcine intestinal vitamin D receptor
# Method in brief: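 Porcine intestinal nuclear extract, 0.1 mg protein (200 fmol binding activity) per tube, incubated with 10 000 cpm 1α,25-(OH)2[26,27-3H]D3 plus graded unlabelled standard or analogue in ethanol, 4 h room temperature with shaking. Bound label captured on hydroxyapatite, washed with TE/5% Triton, counted by scintillation. ED50 = concentration displacing 50% of label, from dose-response curves; triplicate on two occasions.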
Compound,EC50 (HL-60) [nM],Ca2+ transport S/M (Rattus norvegicus [1]),Ca2+ transport S/M (Rattus norvegicus [2]),Serum Ca2+ (Rattus norvegicus [3]),Serum Ca2+ (Rattus norvegicus [4]),"EC50 (HL-60; Homo sapiens, HL-60) [nM]",ED50 [5],ED50 [6] [nM]
CC1[C@H](O)CC(=C/C=C2\CCC[C@]3(C)[C@@H]([C@@H](C)CCCC(C)(C)O)CC[C@@H]23)C[C@H]1O (stereo partly specified) [listing 1 of 3 here],0.07,12.9,8.4,–,–,–,–,–
C[C@@H](CCCC(C)(C)O)[C@H]1CC[C@H]2/C(=C/C=C3C[C@@H](O)C(CO)[C@H](O)C3)CCC[C@]12C (stereo partly specified) [listing 1 of 3 here],–,–,–,3.6 and 4,3.5 and 3.9,–,–,–
CC1[C@H](O)CC(=C/C=C2\CCC[C@]3(C)[C@@H]([C@H](C)CCCC(C)(C)O)CC[C@@H]23)C[C@H]1O (stereo partly specified) [listing 1 of 3 here],–,–,–,4.1 and 4.8,3.8 and 5.8,–,–,–
C=C1[C@H](O)CC(=C/C=C2\CCC[C@]3(C)[C@@H]([C@@H](C)CCCC(C)(C)O)CC[C@@H]23)C[C@H]1O [DP001],–,5.8,4.6,13.8,14.4,0.15,0.1 nM,–
C=C1/C(=C\C=C2/CCC[C@]3(C)[C@@H]([C@H](C)CCCC(C)(C)O)CC[C@@H]23)C[C@@H](O)C[C@@H]1O [CALCITRIOL],–,–,6.2 and 5.6 and 4.6 and 6.6,–,6.6 [middle of 4 runs],–,–,0.09
CC1[C@H](O)CC(=C/C=C2\CCC[C@]3(C)[C@@H]([C@H](C)CCCC(C)(C)O)CC[C@@H]23)C[C@H]1O (stereo partly specified) [listing 2 of 3 here],8,4.4,3,–,–,–,–,–
C[C@H](CCCC(C)(C)O)[C@H]1CC[C@H]2/C(=C/C=C3C[C@@H](O)C(CO)[C@H](O)C3)CCC[C@]12C (stereo partly specified),–,–,–,–,–,20,–,–
CC1[C@H](O)CC(=C/C=C2\CCC[C@]3(C)[C@@H]([C@H](C)CCCC(C)(C)O)CC[C@@H]23)C[C@H]1O (stereo partly specified) [listing 3 of 3 here],0.08,4.3,5.3,–,–,–,–,–
C[C@@H](CCCC(C)(C)O)[C@H]1CC[C@H]2/C(=C/C=C3C[C@@H](O)C(CO)[C@H](O)C3)CCC[C@]12C (stereo partly specified) [listing 2 of 3 here],2,5,5.8,–,–,–,–,–
C[C@@H](CCCC(C)(C)O)[C@H]1CC[C@H]2/C(=C/C=C3C[C@@H](O)C(CO)[C@H](O)C3)CCC[C@]12C (stereo partly specified) [listing 3 of 3 here],4.5,3.5,3.5,–,–,–,–,–
C=C1[C@H](O)CC(=C/C=C2\CCC[C@]3(C)[C@@H]([C@H](C)CCCC(C)(C)O)CC[C@@H]23)C[C@H]1O,–,5.3,4.9,9.9,9.6,4.2,0.12 nM,–
CC1[C@H](O)CC(=C/C=C2\CCC[C@]3(C)[C@@H]([C@@H](C)CCCC(C)(C)O)CC[C@@H]23)C[C@H]1O (stereo partly specified) [listing 2 of 3 here],–,–,–,8.3 and 4.4,10.3 and 4.4,–,0.4 nM and 0.5 nM,–
CC1[C@H](O)CC(=C/C=C2\CCC[C@]3(C)[C@@H]([C@@H](C)CCCC(C)(C)O)CC[C@@H]23)C[C@H]1O (stereo partly specified) [listing 3 of 3 here],0.7,2.9,3.8,–,–,–,–,–
